Data from ChEMBL document CHEMBL4251693, “Indolylmaleimide Derivative IM-17 Shows Cardioprotective Effects in Ischemia-Reperfusion Injury” (ACS Med Chem Lett, 2018).
Activity calls are given as the source filed them. The rule behind the calls is not given here.

What was measured:
[1] = test system: HL-60; assay: Cytoprotective activity against H2O2-induced necrosis in human HL60 cells assessed as increase in cell viability at 10 uM incubated for 1 hr followed by H2O2 stimulation measured after 4 hrs in presence of caspase inhibitor Z-VAD by phase contrast microscopy; type: functional, cell-based
Summary of the method: (§1)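 HL-60 cells exposed to low-level H2O2 (30 μM, 4 h) with or without test agent (10 μM) or Z-VAD (100 μM). Viability read by AlamarBlue; morphology by phase-contrast imaging.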

[2] = Solubility of the compound in water; type: physicochemical; conditions: buffer
[3] = test system: HL-60; assay: Cytoprotective activity against H2O2-induced necrosis in human HL60 cells assessed as increase in cell viability at 10 uM incubated for 1 hr followed by H2O2 stimulation measured after 4 hrs by Alamar blue assay; type: functional, cell-based; summary of the method: as §1
[4] = test system: HL-60; assay: Cytoprotective activity against Fas ligand-induced apoptosis in human HL60 cells assessed as increase in cell viability at 10 uM incubated for 1 hr followed by Fas ligand stimulation measured after 18 hrs by Alamar blue assay; type: functional, cell-based
Summary of the method: (§2)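 HL-60 cells given a death inducer with or without test agent (10 μM) or Z-VAD (100 μM). Inducers were actinomycin D 1 μM for 6 h, camptothecin 1 μM for 6 h, etoposide 100 μM for 4 h, FasL 100 ng/mL for 18 h, H2O2 100 μM for 3 h, and TBHP 30 μM for 3 h. Viability read by AlamarBlue.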

[5] = test system: HL-60; assay: Cytoprotective activity against TBHP-induced necrosis in human HL60 cells assessed as increase in cell viability at 10 uM incubated for 1 hr followed by TBHP stimulation measured after 3 hrs by Alamar blue assay; type: functional, cell-based; summary of the method: as §2
[6] = test system: HL-60; assay: Cytoprotective activity against H2O2-induced necrosis in human HL60 cells incubated for 1 hr followed by H2O2 stimulation by LDH release assay; type: functional, cell-based; conditions: HL-60, 1 h
Summary of the method: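 Necrosis of HL-60 cells induced by H2O2 and quantified as lactate dehydrogenase release from the cytosol; IC50 derived.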

[7] = test system: Jurkat; assay: Cytoprotective activity against Z-VAD-induced necroptosis in human Jurkat cells assessed as increase in cell viability at 10 uM incubated for 1 hr followed by Z-VAD stimulation by phase contrast microscopy; type: functional, cell-based
Summary of the method: (§3)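 Jurkat necroptosis induced with FasL (100 ng/mL, 20 h) together with Z-VAD (100 μM) or cycloheximide (5 μM). Test agents were run at 10 μM alongside a necroptosis inhibitor at 30 μM. Viability read by AlamarBlue; morphology examined by phase-contrast imaging.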

[8] = test system: HL-60; assay: Cytoprotective activity against H2O2-induced necrosis in human HL60 cells assessed as increase in cell viability at 10 uM incubated for 1 hr followed by H2O2 stimulation measured after 4 hrs by phase contrast microscopy; type: functional, cell-based; summary of the method: as §1
[9] = test system: Jurkat; assay: Cytoprotective activity against FasL-induced apoptosis in human Jurkat cells assessed as increase in cell viability at 10 uM incubated for 1 hr followed by FasL stimulation measured after 18 hrs by Alamar blue assay; type: functional, cell-based
Summary of the method: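 Jurkat cells exposed to FasL (100 ng/mL, 18 h) with or without test agent (10 μM) or Z-VAD (100 μM). Viability measured by AlamarBlue and morphology by phase-contrast imaging.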

[10] = test system: HL-60; assay: Cytoprotective activity against actinomycin D-induced apoptosis in human HL60 cells assessed as increase in cell viability at 10 uM incubated for 1 hr followed by actinomycin D stimulation measured after 6 hrs by Alamar blue assay; type: functional, cell-based; summary of the method: as §2
[11] = test system: H9c2; assay: Cytoprotective activity against TBHP-induced necrosis in rat H9c2 cells incubated for 4 hrs by LDH release assay; type: functional, cell-based; conditions: H9c2, 4 h
Summary of the method: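 Rat cardiomyoblast H9c2 cells treated with TBHP (300 μM) with or without test compound; necrotic cell death quantified by LDH release assay.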

[12] = test system: HL-60; assay: Cytoprotective activity against H2O2-induced necrosis in human HL60 cells assessed as increase in cell viability at 10 uM incubated for 1 hr followed by H2O2 stimulation measured after 3 hrs by Alamar blue assay; type: functional, cell-based; summary of the method: as §2
[13] = test system: H9c2; assay: Cytotoxicity against rat H9c2 cells at 30 uM; type: cell-based; conditions: h9c2, 30 µM
[14] = test system: Jurkat; assay: Cytoprotective activity against CHX-induced necroptosis in human Jurkat cells assessed as increase in cell viability at 10 uM incubated for 1 hr followed by CHX stimulation by Alamar blue assay; type: functional, cell-based; summary of the method: as §3
[15] = test system: Jurkat; assay: Cytoprotective activity against Z-VAD-induced necroptosis in human Jurkat cells assessed as increase in cell viability at 10 uM incubated for 1 hr followed by Z-VAD stimulation by Alamar blue assay; type: functional, cell-based; summary of the method: as §3
[16] = test system: HL-60; assay: Cytoprotective activity against etoposide-induced apoptosis in human HL60 cells assessed as increase in cell viability at 10 uM incubated for 1 hr followed by etoposide stimulation measured after 4 hrs by Alamar blue assay; type: functional, cell-based; summary of the method: as §2
[17] = test system: HL-60; assay: Cytoprotective activity against H2O2-induced necrosis in human HL60 cells assessed as increase in cell viability at 10 uM incubated for 1 hr followed by H2O2 stimulation measured after 4 hrs in presence of caspase inhibitor Z-VAD by Alamar blue assay; type: functional, cell-based; summary of the method: as §1
[18] = test system: HL-60; assay: Cytoprotective activity against camptothecin-induced apoptosis in human HL60 cells assessed as increase in cell viability at 10 uM incubated for 1 hr followed by camptothecin stimulation measured after 6 hrs by Alamar blue assay; type: functional, cell-based; summary of the method: as §2
[19] = Stability in rat liver S9 fraction at 5 uM after 30 mins by HPLC method; type: ADME, subcellular; conditions: s9, 0.5 h
[20] = test system: Jurkat; assay: Cytoprotective activity against FasL-induced necroptosis in human Jurkat cells assessed as increase in cell viability at 10 uM incubated for 1 hr followed by FasL stimulation measured after 20 hrs by phase contrast microscopy; type: functional, cell-based; summary of the method: as §3
[21] = test system: Jurkat; assay: Cytoprotective activity against CHX-induced necroptosis in human Jurkat cells assessed as increase in cell viability at 10 uM incubated for 1 hr followed by CHX stimulation by phase contrast microscopy; type: functional, cell-based; summary of the method: as §3
[22] = test system: HL-60; assay: Cytoprotective activity against H2O2-induced apoptosis in human HL60 cells assessed as increase in cell viability at 10 uM incubated for 1 hr followed by H2O2 stimulation measured after 4 hrs in presence of caspase inhibitor Z-VAD by Alamar blue assay; type: functional, cell-based; summary of the method: as §1
[23] = test system: HL-60; assay: Cytoprotective activity against H2O2-induced apoptosis in human HL60 cells assessed as increase in cell viability at 10 uM incubated for 1 hr followed by H2O2 stimulation measured after 4 hrs in presence of caspase inhibitor Z-VAD by phase contrast microscopy; type: functional, cell-based; summary of the method: as §1
[24] = test system: Jurkat; assay: Cytoprotective activity against FasL-induced necroptosis in human Jurkat cells assessed as increase in cell viability at 10 uM incubated for 1 hr followed by FasL stimulation measured after 20 hrs by Alamar blue assay; type: functional, cell-based; summary of the method: as §3

For CCCCCNC1=C(c2cn(C)c3ccccc23)C(=O)N(C)C1=O, the Activity [1] was “Active”, the solubility [2] was “Insoluble” and the Activity [3] was “Active”. For the same compound, the Activity [4] was “inactive”, the Activity [5] was “Active” and the IC50 [6] was 250 nM. The Activity [7] was “inactive”, the Activity [8] was “Active” and the Activity [9] was “inactive”. The Activity [10] was “inactive”, the IC50 [11] was 3900 nM and the Activity [12] was “Active”. The Activity [13] was “Non-Toxic”, the Activity [14] was “inactive” and the Activity [15] was “inactive”. For the same compound, the Activity [16] was “inactive”, the Activity [17] was “Active” and the Activity [18] was “inactive”. For the same compound, the Stability [19] was “Unstable”, the Activity [20] was “inactive” and the Activity [21] was “inactive”. The Activity [22] was “Active”, the Activity [23] was “Active” and the Activity [24] was “inactive”.
